Experimental data collected from several papers.
Each line is one published result; the experiments were not run side by side.
Target: Prostaglandin G/H synthase 2 (PTGS2, Homo sapiens, UniProt P35354)
Observed: enzyme activity
Mode: inhibitor
Sequence (P35354 18-604, as in one of the studies): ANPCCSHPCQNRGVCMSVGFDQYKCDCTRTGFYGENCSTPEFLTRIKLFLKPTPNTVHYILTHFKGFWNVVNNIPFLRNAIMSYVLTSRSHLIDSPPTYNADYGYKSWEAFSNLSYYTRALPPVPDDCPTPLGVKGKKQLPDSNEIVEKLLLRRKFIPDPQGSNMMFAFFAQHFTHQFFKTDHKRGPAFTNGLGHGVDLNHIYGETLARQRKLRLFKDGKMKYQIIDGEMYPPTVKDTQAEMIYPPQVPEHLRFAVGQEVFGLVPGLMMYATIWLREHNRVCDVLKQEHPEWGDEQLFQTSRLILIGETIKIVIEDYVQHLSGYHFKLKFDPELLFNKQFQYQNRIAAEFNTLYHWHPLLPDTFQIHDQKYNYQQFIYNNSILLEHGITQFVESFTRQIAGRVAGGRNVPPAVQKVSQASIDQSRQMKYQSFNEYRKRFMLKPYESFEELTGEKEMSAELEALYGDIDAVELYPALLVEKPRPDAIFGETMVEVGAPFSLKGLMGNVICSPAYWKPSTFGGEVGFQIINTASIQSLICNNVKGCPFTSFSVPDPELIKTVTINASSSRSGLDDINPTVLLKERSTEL

For Clc1ccc2c(C3CCN(CCc4c[nH]c5ccccc45)CC3)c[nH]c2c1, the inhibition was 79% (10 µM).
The inhibition of Cc1ccc(-c2nc3ccccc3s2)c(-c2ccc(S(C)(=O)=O)cc2)c1 is reported as 72% (absorbance; 10 µM).
c1ccc(C(NCCNC(c2ccccc2)c2ccccc2)c2ccccc2)cc1 has an inhibition of 0% (10 µM).
With Nc1ncc(-c2nc(N3CCOCC3)nc(N3CCOCC3)n2)c(C(F)F)n1 the remaining activity was 99% (10 µM).
Cc1ncc(C)n2nc(/C=C/c3nc(N4CCCC4)cc(N4CCOCC4)n3)nc12 gave an inhibition of 0% (10 µM).
For COCc1c(-c2cc3cc(C)cc(OC)c3s2)c2c(N)ncnn2c1CN1CCNC(=O)C1, the inhibition was 6% (10 µM).
NS(=O)(=O)c1ccc(-c2ncccc2-c2nc3ccccc3s2)cc1 gave an inhibition of 88.5% (absorbance; 10 µM).
With C[C@H](C(=O)N[C@H]1COc2ccccc2[C@@H]1S(C)(=O)=O)c1ccc(F)cc1 the inhibition was -27% (10 µM).
With COc1ccc(-c2ccc(N)cc2-c2nc3ccccc3s2)cc1 the inhibition was 10.3% (absorbance; 10 µM).
For O=C(Nc1cccnn1)N1CCN([C@@H]2CCOc3cc(C(F)(F)F)ccc32)CC1, the inhibition was -2% (20 µM).
